# High-throughput results from PubChem BioAssay.
# Only a selection was taken, and hits are over-represented in it overall.
# Lmaj promast: reduces viability of Leishmania major promastigotes | actives 9% (n = 200,000) | AID 1063 | inhibition, % at 10 µM | resazurin fluorescence viability; in the data active = inhibition above about 50%;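 note: promastigotes grown with compound for 44 hours at 28 °C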
# T cruzi inh: T. cruzi replication inhibition | inhibition, % (concentration not given with the values) | actives 1.4% (n = 300,000) | T. cruzi beta-gal in NIH3T3, luminescence, 90 h;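 active = mean inhibition across valid replicates above about 55%, limit read from the data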;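 note: signal also drops with host cell toxicity which is not excluded here; 0% = plate median of DMSO wells and 100% = zero luminescence signal; higher percent means less beta-gal luminescence so fewer parasites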
#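 Assay system: NIH/3T3 host cells with β-galactosidase reporter T. cruzi; input: 5,000 host fibroblasts per well; compound: single 50 nL compound addition per well in DMSO; timing: ≥90 h infection period, 3 h prior cell attachment; measured by: GalScreen β-gal luminescence, detergent lysis, 60 min; evaluation: percent inhibition of parasite-derived β-gal signal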
# Dynein transport: blocks dynein driven cargo transport along microtubules; 3617.4 mouse cells, GR-EGFP nuclear translocation imaging; test concentration mostly 20 µM; stimulated with dexamethasone, 1 µM; hits give low values; actives 0.47% (n = 220,000); z-score, hits read low; AID 1381;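 active = plate z-score of nuclear minus cytoplasmic receptor signal below a set negative limit, without overly bright fluorescence or cell loss, cut at about -3.5 in these data, passing the limit was not always enough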;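 note: z-score of nuclear minus cytoplasmic ring GR-EGFP intensity difference per well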
#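 Buffer or medium: Induction medium lacking tetracycline, stripped serum | Also added: Dexamethasone agonist, 1.0 µM final, for 30 min | Timing: 48 h induction, 1 h compound, 30 min dex at 37 °C | Detection: Formaldehyde fixation, Hoechst nuclear stain, 10x automated fluorescence imaging | Measure: Nuclear versus cytoplasmic GR-EGFP signal, averaged per well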
# XBP1 UPR activ: activators of adaptive arm of unfolded protein response (XBP1). AID 463104. CHO-XBP1 luciferase reporter, IRE1-XBP1 UPR activation, luminescence; percent of tunicamycin response, DMSO as zero. actives 0.33% (n = 330,000). activation, % at 20 µM;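 active = versus positive control, 20 µM dose yields 30% or more activation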;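 note: 100% = tunicamycin at 10 µg/mL and 0% = DMSO only wells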
#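 Signal: luciferase luminescence; Assay system: CHO-XBP1 luciferase reporter cells; Amount: one thousand reporter cells per well; Dosing: 20 µM single concentration, DMSO 1%; Benchmarks: high control tunicamycin 10 µg/mL final, low control DMSO vehicle only; Schedule: 6 h compound exposure at 37 °C, 5% CO2; Evaluation: percent activation relative to tunicamycin reference.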
# UPR CHOP act: activators of apoptotic arm of unfolded protein response (CHOP); CHO-CHOP luciferase reporter, UPR activation, luminescence; percent of tunicamycin response over DMSO baseline; activation, % at 10 µM; actives 0.34% (n = 330,000); AID 449763;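 active = at 10 µM dose, activation of 40% or more, normalized to positive control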;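 note: 100% = tunicamycin at 10 µg/mL and 0% = DMSO alone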
#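 Dosing – one dose, 10 µM in 0.5% DMSO · System – CHO-CHOP cells, stable luciferase reporter of PERK-eIF2a-CHOP signalling · Input – 500 cells/well · Control set – tunicamycin 10 µg/mL final as positive, DMSO-only wells as negative · Timing – 6 h compound treatment, 37 °C · Measure – % activation vs tunicamycin · Technique – luminescence read with Steady-Glo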
# CHOP inhibitor: CHOP inhibition in unfolded protein response | CHO-K1 CHOP-promoter luciferase, tunicamycin-induced, 15-18 h | inhibition, % at 10 µM | actives 3.8% (n = 220,000);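 active = compounds that reduced the stress-induced luciferase reporter signal by more than about 70% of percent inhibition, limit read from the data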;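 note: 0% = tunicamycin plus vehicle and 100% = wells without tunicamycin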
# * = called active by the depositor; · = not tested or not shown.
SMILES,Lmaj promast,T cruzi inh,Dynein transport,XBP1 UPR activ,UPR CHOP act,CHOP inhibitor
C(=N\Nc1nc(N2CCCC2)nc(N2CCCC2)n1)/c1cccnc1,-2,-7,-0.6,-2,-1,-34
CCS(=O)(=O)c1ccc(N=Nc2ccc(O)c3ncccc23)c(OC)c1,100*,26,-0.53,8,5,45
Cc1nn2cc(-c3ncc(C(F)(F)F)cc3Cl)cnc2c1Br,2,-26,-0.09,-5,-1,74*
Cc1cccc(NC(=S)N(CCCN2CCOCC2)Cc2cn(C)c3ccccc23)c1,90*,-4,3.2,-1,1,27
COc1ccc(-n2cnc3c(sc4nc(N5CCOCC5)c5c(c43)CCCC5)c2=O)cc1,87*,11,1,7,-1,1
NCCC1CCCC(CCN)N1 (configuration not stated),·,·,·,-9,3,16
CCOC(=O)c1sc(Nc2ccc(Br)cc2)nc1C,·,15,-0.42,1,4,2
CCN(CC)C(=O)Cn1cc(C(=O)C(=O)N2CCN(c3ccc(OC)cc3)CC2)c2ccccc21,·,-13,·,-2,0,·
COc1c(C(CC(C)C)OC(C)=O)ccc2c1C(=O)OCc1cc(C)cc(O)c1O2 (configuration not stated),·,6,-0.4,0,4,72*
OCCCc1nc2ccccc2n1CCOc1ccccc1,1,-44,-0.91,5,-2,12
CCOC(=O)c1c(C)c(C(=O)N2CCN(C(=O)c3ccco3)CC2)c(C)n1C,-1,0,-0.77,0,0,4
CCCn1c(SC(C)C(=O)NC2CCCC2)n[nH]c1=O (configuration not stated),·,·,·,2,-1,·
COc1ccc(S(=O)(=O)N2Cc3ccccc3CC2C(=O)Nc2nccs2)cc1 (configuration not stated),99*,-5,0.98,-2,4,32
COc1cccc(N2CCN(C(=O)c3cc4c(s3)CCCCC4)CC2)c1,·,·,·,3,2,·
CN1c2ccsc2/C(=N/Nc2ccc(F)cc2)CS1(=O)=O,29,64*,0.17,0,1,-34
O=C(COc1ccc2c(c1)CCC2)N1CCN(c2cccc(C(F)(F)F)c2)CC1,65*,7,-0.78,1,-2,86*
Cc1cc2nc(C)n(CCCNC(=O)Nc3cccc4ccccc34)c2cc1C,5,17,-0.65,-1,4,75*
Cc1c(CN2CCCC(C(=O)c3cccc(OC(C)C)c3)C2)c(=O)n(-c2ccccc2)n1C (configuration not stated),18,17,1.3,-1,-1,18
N#CC1=C(N)NC(SCc2ccc(Cl)cc2)=C(C#N)C12CCCCC2,99*,51,-0.17,5,-1,61
CN(CC(=O)Nc1ccc(Cl)c(Cl)c1)C(=O)C12CC3CC(CC(C3)C1)C2,92*,22,0.29,0,0,27
Cc1ccc2c(c1)C1CN(C)CCC1N2C(=O)c1cccc(S(=O)(=O)N2CC(C)CC(C)C2)c1 (configuration not stated),15,80*,-0.72,-2,1,6
COc1ccc(Cl)c2sc(N(CCN(C)C)C(=O)CCS(=O)(=O)c3ccc(C)cc3)nc12,·,-4,·,3,0,·
CCc1ccc2[nH]c(=O)c(C(c3nnnn3Cc3ccc(OC)cc3)N3CCOCC3)cc2c1 (configuration not stated),4,-12,-1.2,0,0,19
Cc1ccc(NC(=O)C(=O)NCCCN2CC(C(=O)O)CC2=O)cc1 (configuration not stated),·,-1,·,0,-3,·
CCCc1nc(NCc2ccccc2)c(C#N)c2c1CCCC2,45,0,-0.37,-1,-2,30
SMILES,Lmaj promast,T cruzi inh,Dynein transport,XBP1 UPR activ,UPR CHOP act,CHOP inhibitor
CC(=O)C1=C(C)Nc2ncnn2C1c1ccccc1OCc1ccccc1 (configuration not stated),61*,4,-0.56,-3,-1,15
O=C(COC(=O)/C=C/c1ccc(F)cc1)Nc1ccccc1-c1ccccc1,-7,-14,-1,-2,-1,22
O=C(C1CCN(Cc2cc(Cl)ccc2O)CC1)N1CCN(Cc2ccccc2)CC1,100*,-10,-0.12,0,-1,25
COC(=O)CC/C(C)=N\Nc1ccc([N+](=O)[O-])cc1[N+](=O)[O-],-7,3,-0.99,1,5,75*
NC1=NC(=O)/C(=C\c2cc([N+](=O)[O-])ccc2Cl)S1,19,-44,0.45,-1,-1,-20
O=C(NCCCN1CCOCC1)c1sc2cc(Cl)ccc2c1Cl,92*,46,-0.025,0,2,37
Cc1ccc(C(=O)NCCNc2ccc([N+](=O)[O-])cc2C(F)(F)F)cc1,81*,11,0.26,-6,-2,40
NC(=O)c1nc(C2CCCCC2)nc2c1[nH]c(=O)n2-c1ccc(F)cc1,54*,8,0.67,4,0,89*
COc1cc(/C=C/C(=O)OCC(=O)Nc2c(C)n(C)n(-c3ccccc3)c2=O)cc(OC)c1OC,·,·,·,-3,-1,·
COc1cc(/C=N/NC(=O)CN2CCCCC2)ccc1OCc1ccccc1,95*,-4,0.67,5,6,18
Cc1nn(CC(=O)Nc2sc3c(c2C#N)CCC(C(C)(C)C)C3)c(C)c1[N+](=O)[O-] (configuration not stated),33,48,0.14,0,-1,89*
Cc1ccc(NS(=O)(=O)c2coc(C(N)=O)c2)cc1F,·,-9,·,1,0,·
COc1ccc(-c2cc(C(=O)Nc3cccc(O)c3)no2)cc1,·,4,·,-13,-4,·
O=C(Nc1nc2ccccc2s1)C1c2ccccc2Oc2ccccc21,22,12,-0.58,-4,-1,85*
O=C(Nc1cccc(O)c1)c1cc2nc(-c3ccccc3)cc(-c3ccccc3)n2n1,17,2,-0.3,5,5,84*
COc1cc(C2C(C#N)=C(N)N(c3cccnc3)C3=C2C(=O)CCC3)ccc1O (configuration not stated),-4,-10,-0.67,0,-2,-14
O=C(NCCN1CCOCC1)c1ccc([N+](=O)[O-])cc1[N+](=O)[O-],71*,41,1.7,-1,1,-7
CN(C)CCN(C(=O)c1ccccc1Cl)c1nc2c(Cl)cccc2s1,9,44,0.28,2,1,54
Cc1ccc(C(CC(=O)O)Nc2nc(N3CCOCC3)nc(N3CCOCC3)n2)cc1 (configuration not stated),-4,2,0.81,1,1,8
O=C(Nc1ccccc1C(=O)NC1CC1)c1ccc([N+](=O)[O-])o1,·,·,·,3,4,·
CCCn1c(SCC(=O)N2N=C3/C(=C/c4ccc(OC)cc4)CCCC3C2c2ccc(OC)cc2)n[nH]c1=O (configuration not stated),92*,27,-0.37,1,0,71*
CCOc1ccc(C(=O)N[C@H](C(=O)Nc2cccc(S(=O)(=O)N3CCOCC3)c2)C(C)C)cc1,·,·,·,17,1,·
